The text below walks through data of paper PMC4561207 (Child's nervous system : ChNS : official journal of the …, 2015).

Data set [1] has as its system Plasma VEGF, bFGF, endostatin and IL8 and urine MMPs. In words: Pharmacodynamic biomarkers in plasma and urine. Type of data set: in vivo, human. To be noted: baseline vs day 7–14 of cycle 1, or baseline vs end of cycle 2. An outline of the steps:
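Plasma VEGF, bFGF, endostatin and IL8 and urine MMPs were measured by human immunoassays before course 1, once on days 7–14 of course 1, at each MRI scan, and at discontinuation or completion. The fold change was calculated as the later-timepoint value divided by the earlier-timepoint value.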

The conditions of data set [2]: pediatric MTD of 12mg/m^2/day; cited from earlier work.

Take `COc1cc2c(Oc3ccc4[nH]c(C)cc4c3F)ncnc2cc1OCCCN1CCCC1` [cediranib, Cediranib]: in data set [1], the “changes in MMP-9, MMP-9 Dimers or MMP-9/NGAL” value is given as “No significant changes”. Moreover, in data set [2], the “median AUC(0-inf)” value is 900 ng·h/mL and the “median Cmax” value is reported as 67 ng/mL.
